Legend:
[1] = Oral bioavailability in rat at 10 mg/kg; assay type: ADME, organism-based; settings: in vivo
Huh-5-2 = assay: Viability of Huh5-2 cells by MTT assay; assay type: functional; settings: Homo sapiens
[2] = Plasma concentration in rat at 30 mg/kg, po after 1 hr; assay type: ADME, organism-based; set-up: dose 30 mg/kg, route oral
Summary of the method: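 Rats dosed orally at 30 mg/kg; plasma sampled at 1 and 2 h; n = 2 or 3.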

[3] = Half life in rat at 10 mg/kg; assay type: ADME, organism-based; set-up: dose 10 mg/kg; settings: in vivo
Cytochrome P450 3A4 = Cytochrome P450 3A4 (Homo sapiens, UniProt P08684); assay: Inhibition of CYP450 3A4; assay type: ADME
Sequence of Cytochrome P450 3A4 (P08684 whole entry): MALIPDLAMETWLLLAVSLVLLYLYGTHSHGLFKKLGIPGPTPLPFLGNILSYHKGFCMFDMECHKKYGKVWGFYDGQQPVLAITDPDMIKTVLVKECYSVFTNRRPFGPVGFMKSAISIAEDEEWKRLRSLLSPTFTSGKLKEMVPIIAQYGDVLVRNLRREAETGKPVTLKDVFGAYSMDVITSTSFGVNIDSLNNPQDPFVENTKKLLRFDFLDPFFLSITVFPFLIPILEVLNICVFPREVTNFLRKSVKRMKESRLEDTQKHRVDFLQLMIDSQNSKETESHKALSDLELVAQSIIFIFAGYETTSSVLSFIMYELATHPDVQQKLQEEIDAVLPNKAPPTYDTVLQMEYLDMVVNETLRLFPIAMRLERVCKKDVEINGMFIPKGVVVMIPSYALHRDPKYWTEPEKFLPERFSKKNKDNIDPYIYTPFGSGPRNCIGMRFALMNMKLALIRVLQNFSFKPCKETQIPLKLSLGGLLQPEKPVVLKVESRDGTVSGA

Rattus norvegicus = assay: Toxicity in rat up to 300 mg/kg/day after 4 weeks; assay type: organism-based; settings: in vivo, 672 h
[4] = molecular target: T1, RNA-directed RNA polymerase (Hepacivirus hominis, UniProt O39930); assay: Inhibition of HCV 1a NS5B RNA dependent RNA polymerase; set-up: species or system Hepatitis C virus subtype 1a
T1 sequence (O39930 whole entry): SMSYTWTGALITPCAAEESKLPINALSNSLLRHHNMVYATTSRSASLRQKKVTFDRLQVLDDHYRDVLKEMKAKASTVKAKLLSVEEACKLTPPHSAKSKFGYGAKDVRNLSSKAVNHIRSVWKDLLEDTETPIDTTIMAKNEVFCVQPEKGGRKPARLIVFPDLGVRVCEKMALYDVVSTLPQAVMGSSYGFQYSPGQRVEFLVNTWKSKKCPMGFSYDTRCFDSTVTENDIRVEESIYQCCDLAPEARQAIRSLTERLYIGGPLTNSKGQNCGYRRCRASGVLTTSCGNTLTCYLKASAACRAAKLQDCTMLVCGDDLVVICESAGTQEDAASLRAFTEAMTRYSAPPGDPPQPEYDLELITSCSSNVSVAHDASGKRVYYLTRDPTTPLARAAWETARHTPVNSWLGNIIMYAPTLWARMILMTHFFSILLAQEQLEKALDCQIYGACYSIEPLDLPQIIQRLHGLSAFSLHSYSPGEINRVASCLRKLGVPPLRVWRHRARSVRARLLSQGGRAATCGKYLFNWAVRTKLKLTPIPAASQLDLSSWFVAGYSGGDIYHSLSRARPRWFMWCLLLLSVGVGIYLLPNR
Summary of the method: (§1)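 IC50 from the mean of four independent experiments; standard deviations within 30% of the mean.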

[5] = molecular target: T1, RNA-directed RNA polymerase; assay: Inhibition of HCV 2b NS5B RNA dependent RNA polymerase; set-up: species or system Hepatitis C virus subtype 2b; summary of the method: as §1
[6] = molecular target: T1, RNA-directed RNA polymerase; assay: Inhibition of HCV 3a NS5B RNA dependent RNA polymerase; summary of the method: as §1
[7] = molecular target: T2, DNA polymerase subunit gamma-1 (Homo sapiens, UniProt P54098); assay: Inhibition of DNA polymerase gamma
T2 sequence (P54098 whole entry): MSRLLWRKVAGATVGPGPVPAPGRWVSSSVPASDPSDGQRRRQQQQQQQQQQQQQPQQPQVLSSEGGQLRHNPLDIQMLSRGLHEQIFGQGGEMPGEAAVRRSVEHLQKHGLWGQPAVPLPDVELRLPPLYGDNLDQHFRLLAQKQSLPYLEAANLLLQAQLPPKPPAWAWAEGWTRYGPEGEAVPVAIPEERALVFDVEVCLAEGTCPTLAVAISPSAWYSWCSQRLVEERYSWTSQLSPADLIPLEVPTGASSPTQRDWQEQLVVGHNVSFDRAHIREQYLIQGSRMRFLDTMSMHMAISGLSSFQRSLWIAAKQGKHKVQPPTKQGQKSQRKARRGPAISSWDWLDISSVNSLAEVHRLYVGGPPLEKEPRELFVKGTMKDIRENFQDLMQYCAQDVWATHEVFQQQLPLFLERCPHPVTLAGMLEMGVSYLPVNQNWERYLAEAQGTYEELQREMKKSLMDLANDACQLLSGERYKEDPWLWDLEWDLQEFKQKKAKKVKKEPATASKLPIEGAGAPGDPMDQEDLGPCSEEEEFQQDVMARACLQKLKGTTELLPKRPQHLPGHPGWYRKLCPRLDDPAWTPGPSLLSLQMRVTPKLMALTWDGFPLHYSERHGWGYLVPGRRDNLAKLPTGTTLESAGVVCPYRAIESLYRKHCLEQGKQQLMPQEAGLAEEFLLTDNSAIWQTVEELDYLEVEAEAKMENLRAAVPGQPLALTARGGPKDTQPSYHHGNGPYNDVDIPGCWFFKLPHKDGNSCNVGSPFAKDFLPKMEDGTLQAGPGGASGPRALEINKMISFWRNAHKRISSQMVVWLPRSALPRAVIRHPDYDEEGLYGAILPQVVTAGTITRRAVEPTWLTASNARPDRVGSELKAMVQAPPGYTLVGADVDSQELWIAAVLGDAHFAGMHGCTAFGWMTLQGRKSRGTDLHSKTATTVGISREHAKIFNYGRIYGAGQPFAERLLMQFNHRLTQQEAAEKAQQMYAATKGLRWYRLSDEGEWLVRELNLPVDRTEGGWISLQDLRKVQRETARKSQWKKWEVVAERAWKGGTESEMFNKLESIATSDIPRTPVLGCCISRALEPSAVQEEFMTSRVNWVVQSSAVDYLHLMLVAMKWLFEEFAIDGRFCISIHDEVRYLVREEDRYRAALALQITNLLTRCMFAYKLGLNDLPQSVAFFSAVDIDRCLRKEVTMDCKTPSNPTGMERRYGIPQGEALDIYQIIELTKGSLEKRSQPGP

[8] = Inhibition of mammalian DNA dependent RNA polymerase
Cytochrome P450 2D6 = Cytochrome P450 2D6 (Homo sapiens, UniProt P10635); assay: Induction of CYP450 2D6; assay type: ADME
Sequence of Cytochrome P450 2D6 (P10635 whole entry): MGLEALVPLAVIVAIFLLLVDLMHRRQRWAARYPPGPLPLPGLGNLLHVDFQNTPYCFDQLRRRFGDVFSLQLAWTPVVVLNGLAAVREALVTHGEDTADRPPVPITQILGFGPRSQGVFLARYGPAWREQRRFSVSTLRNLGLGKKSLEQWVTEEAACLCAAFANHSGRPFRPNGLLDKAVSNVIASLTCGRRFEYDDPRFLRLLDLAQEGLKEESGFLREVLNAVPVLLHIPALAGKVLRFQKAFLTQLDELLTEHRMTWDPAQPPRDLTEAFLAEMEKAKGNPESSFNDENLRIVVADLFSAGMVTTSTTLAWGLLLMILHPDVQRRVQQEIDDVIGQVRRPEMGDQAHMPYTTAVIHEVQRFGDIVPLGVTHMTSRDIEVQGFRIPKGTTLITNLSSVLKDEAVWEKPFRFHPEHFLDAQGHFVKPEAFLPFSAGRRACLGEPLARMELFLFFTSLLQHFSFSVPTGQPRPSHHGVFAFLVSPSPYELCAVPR

O=C(O)c1ccc2c(c1)nc(-c1ccc(OCc3cc(N4CCCC4=O)ccc3-c3ccc(Cl)cc3)cc1F)n2C1CCCCC1
bioavailability [1]: 36%
CC50 (Huh-5-2): 25000 nM
concentration at 1 h [2]: 4 µM
half-life [3]: 2.1 h
Inhibition (Cytochrome P450 3A4): Not Active
Activity (Rattus norvegicus): Non-toxic
IC50 [4]: 62 nM
IC50 [5]: 2000 nM
IC50 [6]: 61 nM
IC50 [7]: > 10000 nM
IC50 [8]: > 10000 nM
Activity (Cytochrome P450 2D6): Not Active

From ChEMBL document CHEMBL1138950, “Benzimidazole derivatives bearing substituted biphenyls as hepatitis C virus NS5B RNA-dependent RNA polymerase inhibitors: structure-activity relationship studies and identification of a potent and highly selective inhibitor JTK-109” (J Med Chem, 2006)
